Source: ChEMBL document CHEMBL1177669, “Synthesis and biological study of 3-(phenylsulfonyl)thieno[2,3-e][1,2,3]triazolo[1,5-a]pyrimidines as potent and selective serotonin 5-HT6 receptor antagonists” (Bioorg Med Chem, 2010)

target: T1, 5-hydroxytryptamine receptor 6 (Homo sapiens, UniProt P50406); assay: Antagonist activity at human recombinant 5HT6 receptor expressed in HEK293 cells assessed as inhibition of serotonin-induced cAMP production; assay type: functional, cell-based
Summary of the method: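 HEK293 cells stably expressing recombinant human 5-HT6R, stimulated with serotonin. cAMP from adenylyl cyclase measured by LANCE. Compounds screened at 5 and 10 μM. IC50 determined for compounds giving more than 50% inhibition of cAMP synthesis at 5 μM.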

T1 sequence (P50406 whole entry): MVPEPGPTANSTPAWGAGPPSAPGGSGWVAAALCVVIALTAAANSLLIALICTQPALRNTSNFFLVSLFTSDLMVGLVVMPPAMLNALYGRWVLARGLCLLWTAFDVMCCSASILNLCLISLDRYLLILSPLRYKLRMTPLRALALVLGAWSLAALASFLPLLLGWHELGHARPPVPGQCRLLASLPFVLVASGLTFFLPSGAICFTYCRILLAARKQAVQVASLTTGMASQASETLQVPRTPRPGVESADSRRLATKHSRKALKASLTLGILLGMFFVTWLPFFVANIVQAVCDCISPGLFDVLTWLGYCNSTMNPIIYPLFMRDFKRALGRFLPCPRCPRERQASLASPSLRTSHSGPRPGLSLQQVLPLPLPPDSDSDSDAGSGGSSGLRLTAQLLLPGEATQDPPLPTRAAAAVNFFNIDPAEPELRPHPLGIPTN

| IC50 [nM] | Structure (SMILES) |
| --- | --- |
| 1040 | O=S(=O)(c1cccc(Cl)c1)c1nnn2c1nc(N1CCOCC1)c1sccc12 |
| > 5000 | CCc1ccc(S(=O)(=O)c2nnn3c2nc(NCCC(C)C)c2sccc23)cc1 |
| 1430 | Cc1ccc(S(=O)(=O)c2nnn3c2nc(Nc2ccc(Cl)cc2)c2sccc23)cc1C |
| 2260 | Cc1cc(Cl)cc(Nc2nc3c(S(=O)(=O)c4ccc(C)c(C)c4)nnn3c3ccsc23)c1 |
| > 5000 | COCCNc1nc2c(S(=O)(=O)c3ccc(C(C)C)cc3)nnn2c2ccsc12 |
| 610 | Nc1nc2c(S(=O)(=O)c3ccc(Br)cc3)nnn2c2ccsc12 |
| 960 | Cc1ccc(S(=O)(=O)c2nnn3c2nc(NCCc2ccccc2)c2sccc23)cc1 |
| 2500 | O=S(=O)(c1cccc(Cl)c1)c1nnn2c1nc(Nc1ccc(F)cc1)c1sccc12 |
| 820 | O=S(=O)(c1cccc(Cl)c1)c1nnn2c1nc(NCCc1ccccc1)c1sccc12 |
| 68 | CC(C)CCNc1nc2c(S(=O)(=O)c3cccc(Cl)c3)nnn2c2ccsc12 |
| 820 | Cc1ccc(S(=O)(=O)c2nnn3c2nc(NC2CCCCC2)c2sccc23)cc1C |
| 300 | CCN(Cc1ccccc1)c1nc2c(S(=O)(=O)c3ccc(C)cc3)nnn2c2ccsc12 |
| 180 | Cc1ccc(S(=O)(=O)c2nnn3c2nc(NC(C)c2ccccc2)c2sccc23)cc1 (stereo not drawn) |
| 2000 | CC1CCCN(c2nc3c(S(=O)(=O)c4cccc(Cl)c4)nnn3c3ccsc23)C1 (stereo not drawn) |
| 860 | Cc1ccc(C)c(S(=O)(=O)c2nnn3c2nc(NCCC(C)C)c2sccc23)c1 |
| 1250 | Cc1ccc(S(=O)(=O)c2nnn3c2nc(NCc2ccc4c(c2)OCO4)c2sccc23)cc1 |
| 580 | CCN(Cc1ccccc1)c1nc2c(S(=O)(=O)c3ccc(Br)cc3)nnn2c2ccsc12 |
| 580 | Cc1ccc(S(=O)(=O)c2nnn3c2nc(NCCC(C)C)c2sccc23)cc1 |
| 960 | O=S(=O)(c1ccc(Cl)cc1)c1nnn2c1nc(NC1CCCCC1)c1sccc12 |
| 1830 | CC(C)c1ccc(S(=O)(=O)c2nnn3c2nc(NCc2ccccc2Cl)c2sccc23)cc1 |
| 1080 | CC(Cc1ccccc1)Nc1nc2c(S(=O)(=O)c3ccccc3)nnn2c2ccsc12 (stereo not drawn) |
| 740 | Cc1ccc(S(=O)(=O)c2nnn3c2nc(NCc2ccc(F)cc2)c2sccc23)cc1 |
| 800 | Cc1cccc(Nc2nc3c(S(=O)(=O)c4ccc(Cl)cc4)nnn3c3ccsc23)c1C |
| 3810 | Cc1ccc(S(=O)(=O)c2nnn3c2nc(Nc2cccc(F)c2)c2sccc23)cc1 |

| IC50 [nM] | Structure (SMILES) |
| --- | --- |
| 740 | Cc1ccc(C)c(Nc2nc3c(S(=O)(=O)c4cccc(Cl)c4)nnn3c3ccsc23)c1 |
| 520 | Cc1ccc(S(=O)(=O)c2nnn3c2nc(NCc2ccc(F)cc2)c2sccc23)cc1C |
| 190 | O=S(=O)(c1cccc(Cl)c1)c1nnn2c1nc(NCc1ccco1)c1sccc12 |
| 1350 | Cc1ccc(Nc2nc3c(S(=O)(=O)c4ccc(Br)cc4)nnn3c3ccsc23)cc1C |
| 470 | COc1ccccc1CNc1nc2c(S(=O)(=O)c3ccc(C)c(C)c3)nnn2c2ccsc12 |
| 1930 | Cc1ccc(C)c(S(=O)(=O)c2nnn3c2nc(N2CCOCC2)c2sccc23)c1 |
| 790 | Cc1ccc(S(=O)(=O)c2nnn3c2nc(NC2CCCCCC2)c2sccc23)cc1 |
| 1900 | CCc1ccc(S(=O)(=O)c2nnn3c2nc(N(CC)CC)c2sccc23)cc1 |
| 290 | O=S(=O)(c1ccccc1)c1nnn2c1nc(NCc1ccc3c(c1)OCO3)c1sccc12 |
| 820 | O=S(=O)(c1ccccc1)c1nnn2c1nc(Nc1cccc(C(F)(F)F)c1)c1sccc12 |
| 590 | Cc1ccc(S(=O)(=O)c2nnn3c2nc(Nc2cccc(C)c2C)c2sccc23)cc1 |
| > 5000 | O=S(=O)(c1ccccc1)c1nnn2c1nc(Nc1nc3ccccc3s1)c1sccc12 |
| 1150 | COc1ccccc1CNc1nc2c(S(=O)(=O)c3ccc(Cl)cc3)nnn2c2ccsc12 |
| 1990 | NC(=O)C1CCN(c2nc3c(S(=O)(=O)c4ccccc4)nnn3c3ccsc23)CC1 |
| 1990 | Cc1ccc(C)c(S(=O)(=O)c2nnn3c2nc(N2CCC(C)CC2)c2sccc23)c1 |
| 1540 | O=S(=O)(c1cccc(Cl)c1)c1nnn2c1nc(N1CCCCCC1)c1sccc12 |
| 590 | Cc1cccc(Nc2nc3c(S(=O)(=O)c4ccc(C(C)C)cc4)nnn3c3ccsc23)c1 |
| 60 | CCCCNc1nc2c(S(=O)(=O)c3cccc(Cl)c3)nnn2c2ccsc12 |
| 650 | O=S(=O)(c1ccc(Cl)cc1)c1nnn2c1nc(NCc1cccs1)c1sccc12 |
| 1150 | COc1ccccc1Nc1nc2c(S(=O)(=O)c3ccc(Cl)cc3)nnn2c2ccsc12 |
| 69 | CCCCNc1nc2c(S(=O)(=O)c3ccccc3)nnn2c2ccsc12 |
| 1110 | Cc1ccc(Nc2nc3c(S(=O)(=O)c4ccc(C(C)C)cc4)nnn3c3ccsc23)cc1C |
| 1620 | O=S(=O)(c1ccc(Br)cc1)c1nnn2c1nc(NCC1CCCO1)c1sccc12 (stereo not drawn) |
| 150 | O=S(=O)(c1cccc(Cl)c1)c1nnn2c1nc(NCc1cccs1)c1sccc12 |

| IC50 [nM] | Structure (SMILES) |
| --- | --- |
| 580 | COc1ccccc1CNc1nc2c(S(=O)(=O)c3ccc(C)cc3)nnn2c2ccsc12 |
| 920 | O=S(=O)(c1cccc(Cl)c1)c1nnn2c1nc(Nc1ccccc1)c1sccc12 |
| 540 | CC(Nc1nc2c(S(=O)(=O)c3ccc(Br)cc3)nnn2c2ccsc12)c1ccccc1 (stereo not drawn) |
| 710 | Cc1ccc(C)c(S(=O)(=O)c2nnn3c2nc(NCc2cccs2)c2sccc23)c1 |
| 900 | COc1cccc(Nc2nc3c(S(=O)(=O)c4ccc(C(C)C)cc4)nnn3c3ccsc23)c1 |
| 150 | COCCCNc1nc2c(S(=O)(=O)c3cccc(Cl)c3)nnn2c2ccsc12 |
| 29 | O=S(=O)(c1cccc(Cl)c1)c1nnn2c1nc(NCC1CCCO1)c1sccc12 (stereo not drawn) |
| 270 | O=S(=O)(c1ccc(Cl)cc1)c1nnn2c1nc(NCc1ccccc1)c1sccc12 |
| 1190 | CN(Cc1ccccc1)c1nc2c(S(=O)(=O)c3ccc(Cl)cc3)nnn2c2ccsc12 |
| 2030 | CC1CCCN(c2nc3c(S(=O)(=O)c4ccccc4)nnn3c3ccsc23)C1 (stereo not drawn) |
| 1950 | CN(Cc1ccccc1)c1nc2c(S(=O)(=O)c3ccc(Br)cc3)nnn2c2ccsc12 |
| 1210 | Cc1ccc(Nc2nc3c(S(=O)(=O)c4cccc(Cl)c4)nnn3c3ccsc23)cc1 |
| 750 | Cc1ccc(S(=O)(=O)c2nnn3c2nc(NC(C)C)c2sccc23)cc1C |
| 540 | CCN(Cc1ccccc1)c1nc2c(S(=O)(=O)c3cccc(Cl)c3)nnn2c2ccsc12 |
| 1330 | Cc1ccc(S(=O)(=O)c2nnn3c2nc(N(C)Cc2ccccc2)c2sccc23)cc1C |
| 46 | Cc1ccc(S(=O)(=O)c2nnn3c2nc(NCCC(C)C)c2sccc23)cc1C |
| 780 | CN(C)CCN(C)c1nc2c(S(=O)(=O)c3cccc(Cl)c3)nnn2c2ccsc12 [listing 1 of 2 here] |
| > 5000 | CCCCNc1nc2c(S(=O)(=O)c3ccc(C(C)C)cc3)nnn2c2ccsc12 |
| 170 | Cc1ccc(C)c(S(=O)(=O)c2nnn3c2nc(NC(C)c2ccccc2)c2sccc23)c1 (stereo not drawn) |
| 410 | O=S(=O)(c1ccc(Cl)cc1)c1nnn2c1nc(NCc1ccco1)c1sccc12 |
| 170 | O=S(=O)(c1ccccc1)c1nnn2c1nc(NC1CCCCCC1)c1sccc12 |
| 1200 | CC(C)Nc1nc2c(S(=O)(=O)c3ccc(Cl)cc3)nnn2c2ccsc12 |
| 59 | O=S(=O)(c1ccccc1)c1nnn2c1nc(NCc1ccccc1)c1sccc12 |
| 860 | COCCNc1nc2c(S(=O)(=O)c3cc(C)ccc3C)nnn2c2ccsc12 |

| IC50 [nM] | Structure (SMILES) |
| --- | --- |
| 120 | Cc1ccc(S(=O)(=O)c2nnn3c2nc(NCc2cccc(Cl)c2)c2sccc23)cc1 |
| 680 | Cc1ccc(S(=O)(=O)c2nnn3c2nc(NC(C)Cc2ccccc2)c2sccc23)cc1C (stereo not drawn) |
| 890 | Cc1ccc(C)c(S(=O)(=O)c2nnn3c2nc(NCC2CCCO2)c2sccc23)c1 (stereo not drawn) |
| 860 | COc1cccc(Nc2nc3c(S(=O)(=O)c4ccc(C)c(C)c4)nnn3c3ccsc23)c1 |
| 37 | CC(Nc1nc2c(S(=O)(=O)c3ccccc3)nnn2c2ccsc12)c1ccccc1 (stereo not drawn) |
| 32 | O=S(=O)(c1ccccc1)c1nnn2c1nc(NCc1ccccc1Cl)c1sccc12 |
| 2210 | COc1cccc(CNc2nc3c(S(=O)(=O)c4ccc(C)cc4)nnn3c3ccsc23)c1 |
| 590 | Cc1ccc(C)c(S(=O)(=O)c2nnn3c2nc(NC2CCCC2)c2sccc23)c1 |
| 690 | O=S(=O)(c1ccccc1)c1nnn2c1nc(NCc1ccc(F)cc1)c1sccc12 |
| > 5000 | COCCCNc1nc2c(S(=O)(=O)c3ccc(Cl)cc3)nnn2c2ccsc12 |
| 580 | CN(C)CCN(C)c1nc2c(S(=O)(=O)c3cccc(Cl)c3)nnn2c2ccsc12 [listing 2 of 2 here] |
| 280 | CC(Nc1nc2c(S(=O)(=O)c3ccc(Cl)cc3)nnn2c2ccsc12)c1ccccc1 (stereo not drawn) |
| 690 | Nc1nc2c(S(=O)(=O)c3cccc(Cl)c3)nnn2c2ccsc12 |
| 670 | Cc1ccc(C)c(S(=O)(=O)c2nnn3c2nc(NCCc2ccccc2)c2sccc23)c1 |
| 5220 | Cc1ccc(S(=O)(=O)c2nnn3c2nc(Nc2cccc(C)c2)c2sccc23)cc1 |
| 1100 | CCN(Cc1ccccc1)c1nc2c(S(=O)(=O)c3cc(C)ccc3C)nnn2c2ccsc12 |
| 780 | COc1ccccc1CNc1nc2c(S(=O)(=O)c3cccc(Cl)c3)nnn2c2ccsc12 |
| 470 | CC(C)Nc1nc2c(S(=O)(=O)c3cccc(Cl)c3)nnn2c2ccsc12 |
| 350 | Cc1ccc(S(=O)(=O)c2nnn3c2nc(NC2CCCCCC2)c2sccc23)cc1C |
| 260 | Cc1ccc(S(=O)(=O)c2nnn3c2nc(NCc2ccccc2)c2sccc23)cc1 |
| 1750 | CCc1ccc(S(=O)(=O)c2nnn3c2nc(Nc2cccc(C)c2)c2sccc23)cc1 |
| 730 | Cc1ccc(S(=O)(=O)c2nnn3c2nc(NC2CCCCC2)c2sccc23)cc1 |
| 250 | Cc1ccc(S(=O)(=O)c2nnn3c2nc(NCC2CCCO2)c2sccc23)cc1 (stereo not drawn) |
| > 5000 | COCCCNc1nc2c(S(=O)(=O)c3ccc(Br)cc3)nnn2c2ccsc12 |

target: T1, 5-hydroxytryptamine receptor 6; assay: Binding affinity to human recombinant 5HT6 receptor expressed in HEK293 cells by radioligand displacement assay; assay type: cell-based
Summary of the method: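 Competitive radioligand binding at the 5-HT6 receptor, run by MDS Pharma Services as part of a serotonin receptor panel. IC50 and Ki values derived.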

| IC50 [nM] | Ki [nM] | Structure (SMILES) |
| --- | --- | --- |
| 56.7 | 26.3 | CC12CC3CC(C)(C1)CC(Nc1nc4c(S(=O)(=O)c5ccccc5)nnn4c4ccsc14)(C3)C2 |
